{"source": "ChEMBL document CHEMBL2396594", "about": "“Designing allosteric regulators of thrombin. Exosite 2 features multiple subsites that can be targeted by sulfated small molecules for inducing inhibition” (J Med Chem, 2013)", "key": {"[1]": {"test": "Inhibition of recombinant human thrombin R126A mutant expressed in BHK cells using S2238 as substrate after overnight incubation at 25 degC", "how_it_was_run": "(§1)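 BHK-expressed, HPC4 immunoaffinity-purified thrombins, activated from prothrombin form. Active-site concentration from amidolysis and antithrombin titration. Enzyme (1.5−7.5 nM final) incubated overnight at 25 °C with inhibitor in Tris pH 7.4 buffer in coated cuvettes. Residual activity from S2238 initial rate at A405, using at least 9−10 points. Logistic fit gives IC50. Ratio is mutant IC50 over wild-type IC50.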"}, "[2]": {"test": "(§2) Binding affinity to human plasma alpha-thrombin exosite-2 using spectrozyme TH as substrate after overnight incubation at 25 degC by spectrophotometric analysis in presence of 0.2 uM gamma'-fibrinogen peptide", "type": "cell-free"}, "Homo sapiens [3]": {"species": "Homo sapiens", "test": "as §2", "type": "cell-free"}, "[4]": {"test": "Inhibition of recombinant human thrombin R173A mutant expressed in BHK cells using S2238 as substrate after overnight incubation at 25 degC", "how_it_was_run": "as §1"}, "Homo sapiens [5]": {"species": "Homo sapiens", "test": "Selectivity ratio of IC50 for human plasma alpha-thrombin to IC50 for wild type recombinant human thrombin"}, "[6]": {"test": "Inhibition of recombinant human thrombin K240A mutant expressed in BHK cells using S2238 as substrate after overnight incubation at 25 degC", "how_it_was_run": "as §1"}, "[7]": {"test": "Inhibition of recombinant human thrombin K236A mutant expressed in BHK cells using S2238 as substrate after overnight incubation at 25 degC", "how_it_was_run": "as §1"}, "[8]": {"test": "(§3) Binding affinity to human plasma alpha-thrombin exosite-2 using spectrozyme TH as substrate after overnight incubation at 25 degC by spectrophotometric analysis in presence of 10 uM heparin octasaccharide", "type": "cell-free"}, "Homo sapiens [9]": {"species": "Homo sapiens", "test": "as §3", "type": "cell-free"}, "[10]": {"test": "Inhibition of recombinant human thrombin K169A mutant expressed in BHK cells using S2238 as substrate after overnight incubation at 25 degC", "how_it_was_run": "as §1"}, "Homo sapiens [11]": {"species": "Homo sapiens", "test": "Uncompetitive inhibition of human plasma alpha-thrombin using spectrozyme TH as substrate assessed as decrease in enzyme Vmax at 9.9 uM after 2 hrs at 37 degC by Michaelis-Menten equation analysis relative to control", "type": "cell-free", "how_it_was_run": "(§4)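 5 nM plasma α-thrombin with fixed inhibitor, preincubated overnight at 25 °C or 2 h at 37 °C in 20 mM Tris-HCl pH 7.4, 100 mM NaCl, 2.5 mM CaCl2, 0.1% PEG8000. Initial Spectrozyme TH (2−80 μM) hydrolysis rate read at 405 nm with under 10% substrate consumption. Michaelis−Menten fit gives KM and VMAX; error ±1 SE.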"}, "Plasma [12]": {"test_system": "Plasma", "test": "Anticoagulant activity in human plasma assessed as increase in prothrombin time at 568 uM after 30 secs by fibrometric analysis relative to control", "type": "functional", "how_it_was_run": "(§5)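 Citrated human plasma, one-stage recalcification, fibrometer read-out. APTT: 90 μL plasma + 10 μL inhibitor or vehicle + prewarmed 0.2% ellagic acid, 4 min, then 25 mM CaCl2 (37 °C). PT: inhibitor + plasma 30 s at 37 °C, then prewarmed thromboplastin. Duplicates. Quadratic trend line fit gives concentration doubling clotting time versus vehicle blank.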"}, "Homo sapiens [13]": {"species": "Homo sapiens", "test": "Uncompetitive inhibition of human plasma alpha-thrombin using spectrozyme TH as substrate assessed as decrease in substrate Km at 9.9 uM after 2 hrs at 37 degC by Michaelis-Menten equation analysis relative to control", "type": "cell-free", "how_it_was_run": "as §4"}, "Prothrombin": {"target": "Prothrombin (Homo sapiens, UniProt P00734)", "test": "Inhibition of wild type recombinant human thrombin expressed in BHK cells using S2238 as substrate after overnight incubation at 25 degC", "how_it_was_run": "as §1"}, "[14]": {"test": "(§6) Binding affinity to human plasma alpha-thrombin exosite-2 using spectrozyme TH as substrate after overnight incubation at 25 degC by spectrophotometric analysis in presence of 25 uM unfractionated heparin", "type": "cell-free"}, "Homo sapiens [15]": {"species": "Homo sapiens", "test": "as §6", "type": "cell-free"}, "[16]": {"test": "(§7) Binding affinity to human plasma alpha-thrombin exosite-2 using spectrozyme TH as substrate after overnight incubation at 25 degC by spectrophotometric analysis in presence of 2 uM gamma'-fibrinogen peptide", "type": "cell-free"}, "Homo sapiens [17]": {"species": "Homo sapiens", "test": "as §7", "type": "cell-free"}, "[18]": {"test": "(§8) Binding affinity to human plasma alpha-thrombin exosite-2 using spectrozyme TH as substrate after overnight incubation at 25 degC by spectrophotometric analysis in presence of 6.5 uM gamma'-fibrinogen peptide", "type": "cell-free"}, "Homo sapiens [19]": {"species": "Homo sapiens", "test": "as §8", "type": "cell-free"}, "[20]": {"test": "Inhibition of human plasma alpha-thrombin assessed as spectrozyme TH hydrolysis preincubated for 10 mins by spectrophotometric analysis", "type": "cell-free", "how_it_was_run": "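Human plasma α-thrombin (5 nM final) with inhibitor (1−900 μM final) in 20 mM Tris-HCl pH 7.4, 100 mM NaCl, 2.5 mM CaCl2, 0.1% PEG8000, PEG20000-coated cuvettes, 10 min. Spectrozyme TH then added (30 μM final). Initial rate from A405 increase. Residual activity fitted by logistic equation with floating Hill slope, Y0, YM to give IC50.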"}, "[21]": {"test": "Inhibition of recombinant human thrombin R233A mutant expressed in BHK cells using S2238 as substrate after overnight incubation at 25 degC", "how_it_was_run": "as §1"}, "Homo sapiens [22]": {"species": "Homo sapiens", "test": "Uncompetitive inhibition of human plasma alpha-thrombin using spectrozyme TH as substrate assessed as decrease in substrate Km at 3.6 uM after overnight incubation at 25 degC by Michaelis-Menten equation analysis relative to control", "type": "cell-free", "how_it_was_run": "as §4"}, "Homo sapiens [23]": {"species": "Homo sapiens", "test": "Selectivity ratio of IC50 for recombinant human thrombin K236A mutant to IC50 for wild type recombinant human thrombin", "how_it_was_run": "as §1"}, "Homo sapiens [24]": {"species": "Homo sapiens", "test": "Uncompetitive inhibition of human plasma alpha-thrombin using spectrozyme TH as substrate assessed as decrease in enzyme Vmax at 3.6 uM after overnight incubation at 25 degC by Michaelis-Menten equation analysis relative to control", "type": "cell-free", "how_it_was_run": "as §4"}, "[25]": {"test": "(§9) Binding affinity to human plasma alpha-thrombin exosite-1 using spectrozyme TH as substrate after overnight incubation at 25 degC by spectrophotometric analysis in presence of 15 nM hirugen peptide", "type": "cell-free"}, "Homo sapiens [26]": {"species": "Homo sapiens", "test": "as §9", "type": "cell-free"}, "[27]": {"test": "(§10) Binding affinity to human plasma alpha-thrombin exosite-2 using spectrozyme TH as substrate after overnight incubation at 25 degC by spectrophotometric analysis in presence of 0.65 uM gamma'-fibrinogen peptide", "type": "cell-free"}, "Homo sapiens [28]": {"species": "Homo sapiens", "test": "as §10", "type": "cell-free"}, "[29]": {"test": "Inhibition of recombinant human thrombin R165A mutant expressed in BHK cells using S2238 as substrate after overnight incubation at 25 degC", "how_it_was_run": "as §1"}, "[30]": {"test": "(§11) Binding affinity to human plasma alpha-thrombin exosite-2 using spectrozyme TH as substrate after overnight incubation at 25 degC by spectrophotometric analysis in presence of 4.2 uM unfractionated heparin", "type": "cell-free"}, "Homo sapiens [31]": {"species": "Homo sapiens", "test": "as §11", "type": "cell-free"}, "[32]": {"test": "Inhibition of recombinant human thrombin R101A mutant expressed in BHK cells using S2238 as substrate after overnight incubation at 25 degC", "how_it_was_run": "as §1"}, "Plasma [33]": {"test_system": "Plasma", "test": "Anticoagulant activity in human plasma assessed as increase in activated partial […] time at 139 uM after 4 mins by fibrometric analysis relative to control", "type": "functional", "how_it_was_run": "as §5"}, "[34]": {"test": "(§12) Binding affinity to human plasma alpha-thrombin exosite-2 using spectrozyme TH as substrate after overnight incubation at 25 degC by spectrophotometric analysis in presence of 12.8 uM unfractionated heparin", "type": "cell-free"}, "Homo sapiens [35]": {"species": "Homo sapiens", "test": "as §12", "type": "cell-free"}}}
{"smiles": "CCOC(=O)c1c(C)oc2cc(OC)c(OCc3oc4cc(OC)c(OCc5oc6cc(OC)c(OS(=O)(=O)[O-])cc6c5C(=O)OCC)cc4c3C(=O)OCC)cc12.[Na+]", "values": [{"measurement": "IC50", "setting": "[1]", "result": 290, "unit": "nM"}, {"measurement": "pIC50", "setting": "[1]", "result": 6.55}, {"measurement": "IC50", "setting": "[2]", "result": 1200, "unit": "nM"}, {"measurement": "pIC50(app)", "setting": "Homo sapiens [3]", "result": 5.94}, {"measurement": "pIC50", "setting": "[4]", "result": 6.59}, {"measurement": "Ratio IC50", "setting": "Homo sapiens [5]", "result": 2.5}, {"measurement": "IC50", "setting": "[6]", "result": 270, "unit": "nM"}, {"measurement": "pIC50", "setting": "[6]", "result": 6.57}, {"measurement": "IC50", "setting": "[7]", "result": 400, "unit": "nM"}, {"measurement": "pIC50", "setting": "[7]", "result": 6.4}, {"measurement": "IC50", "setting": "[8]", "result": 1600, "unit": "nM"}, {"measurement": "pIC50(app)", "setting": "Homo sapiens [9]", "result": 5.78}, {"measurement": "IC50", "setting": "[10]", "result": 330, "unit": "nM"}, {"measurement": "pIC50", "setting": "[10]", "result": 6.48}, {"measurement": "fold change (FC)", "setting": "Homo sapiens [11]", "result": 5.7}, {"measurement": "fold change (FC)", "setting": "Plasma [12]", "result": 2}, {"measurement": "fold change (FC)", "setting": "Homo sapiens [13]", "result": 4.1}, {"measurement": "IC50", "setting": "Prothrombin; read-out: IC50", "result": 260, "unit": "nM"}, {"measurement": "IC50", "setting": "Prothrombin; read-out: pIC50 (converted)", "result": 263, "unit": "nM"}, {"measurement": "IC50", "setting": "[14]", "result": 3800, "unit": "nM"}, {"measurement": "pIC50(app)", "setting": "Homo sapiens [15]", "result": 5.42}, {"measurement": "IC50", "setting": "[16]", "result": 1200, "unit": "nM"}, {"measurement": "pIC50(app)", "setting": "Homo sapiens [17]", "result": 5.92}, {"measurement": "IC50", "setting": "[18]", "result": 1300, "unit": "nM"}, {"measurement": "pIC50(app)", "setting": "Homo sapiens [19]", "result": 5.88}, {"measurement": "IC50", "setting": "[20]; read-out: IC50", "result": 670, "unit": "nM"}, {"measurement": "IC50", "setting": "[20]; read-out: pIC50 (converted)", "result": 676, "unit": "nM"}, {"measurement": "IC50", "setting": "[21]", "result": 980, "unit": "nM"}, {"measurement": "pIC50", "setting": "[21]", "result": 6.01}, {"measurement": "fold change (FC)", "setting": "Homo sapiens [22]", "result": 3.1}, {"measurement": "Ratio IC50", "setting": "Homo sapiens [23]", "result": 1.5}, {"measurement": "fold change (FC)", "setting": "Homo sapiens [24]", "result": 4.3}, {"measurement": "IC50", "setting": "[25]", "result": 900, "unit": "nM"}, {"measurement": "pIC50(app)", "setting": "Homo sapiens [26]", "result": 6.04}, {"measurement": "IC50", "setting": "[27]", "result": 1100, "unit": "nM"}, {"measurement": "pIC50(app)", "setting": "Homo sapiens [28]", "result": 5.95}, {"measurement": "pIC50", "setting": "[29]", "result": 6.59}, {"measurement": "IC50", "setting": "[30]", "result": 1000, "unit": "nM"}, {"measurement": "pIC50(app)", "setting": "Homo sapiens [31]", "result": 6}, {"measurement": "IC50", "setting": "[32]", "result": 390, "unit": "nM"}, {"measurement": "pIC50", "setting": "[32]", "result": 6.41}, {"measurement": "fold change (FC)", "setting": "Plasma [33]", "result": 2}, {"measurement": "IC50", "setting": "[34]", "result": 2100, "unit": "nM"}, {"measurement": "pIC50(app)", "setting": "Homo sapiens [35]", "result": 5.68}]}
